Compound activity deposited in PubChem BioAssay by several laboratories.
Rpn11 block = blocks the human proteasome subunit Rpn11; O00487; human 26S proteasome, Ub4-pepOG fluorescence polarization; 20S core pre-blocked with epoxomicin; calls only at 20 µM; hit rate 0.59% among 360,000; AID 588493;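 active = inhibition at 20 µM, scaled to each plate's controls, above about 33%, limit read from the data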
CSN inh = CSN deneddylation inhibition; Purified CSN, SCF-Nedd8-OG deneddylation, fluorescence polarization; inhibition, % at 12.5 µM; hit rate 0.38% among 360,000; Q92905;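 active = pattern-corrected inhibition above about 35%, with an unprinted fluorescence ratio check between 0.5 and 1.5, limit read from the data, passing the limit was not always enough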
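assay system = purified human Csn5 enzyme expressed in HEK293T cells | amount = 0.24 nM enzyme | buffer or medium = Tris/NaCl/DTT buffer, pH 7.5 | reagent = 10 nM SCFSkp2-Nedd8OG | compound = one concentration, 12.5 µM, 0.25% DMSO | times = 90 min reaction at room temperature | signal = FP | read-out basis = % inhibition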
UBC9 SUMO inh = SUMOylation inhibition; HTRF SUMOylation assay, SAE1/SAE2 + UBC9, in vitro; inhibition, % at 35 µM; hit rate 0.36% among 290,000; AID 2006; in the data active = inhibition above about 50%, passing the limit was not always enough
HNF4A DNA FP = change in binding of human HNF4 alpha to DNA; HNF4a-FITC DNA binding, fluorescence polarization, 1 h; activity change, % at 10 µM; hit rate 0.3% among 360,000; AID 1224865; in the data active = activity change above about 30%, passing the limit was not always enough
Target sequence (P41235 whole entry, looked up): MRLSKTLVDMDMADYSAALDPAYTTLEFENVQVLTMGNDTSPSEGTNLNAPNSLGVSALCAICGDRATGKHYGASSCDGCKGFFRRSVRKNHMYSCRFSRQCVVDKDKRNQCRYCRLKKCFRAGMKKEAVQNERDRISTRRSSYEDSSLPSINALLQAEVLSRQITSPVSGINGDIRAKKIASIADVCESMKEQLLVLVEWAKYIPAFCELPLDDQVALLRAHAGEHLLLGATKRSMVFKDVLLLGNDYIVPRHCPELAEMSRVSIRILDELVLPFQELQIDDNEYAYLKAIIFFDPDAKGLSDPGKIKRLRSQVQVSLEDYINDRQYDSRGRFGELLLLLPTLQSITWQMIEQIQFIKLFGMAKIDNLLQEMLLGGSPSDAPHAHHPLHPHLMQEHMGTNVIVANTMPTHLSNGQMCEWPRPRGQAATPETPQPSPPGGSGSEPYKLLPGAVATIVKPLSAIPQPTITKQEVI
TPT1 inhibitor = inhibitors of Candida albicans tRNA 2'-phosphotransferase TPT1; inhibition, % at 5 µM; recombinant caTPT1, FP RNA substrate dephosphorylation; hit rate 0.81% among 300,000;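 active = inhibition above the mean of all tested compounds plus 3 SD, set per screening campaign, cut at about 24% in these data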
SENP1 FRET inh = SENP1 (human) catalytic domain inhibition. Q9P0U3. recombinant SENP1 catalytic domain, CyPet-SUMO1-YPet FRET cleavage. hit rate 0.21% among 360,000. inhibition, % at 10 µM;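 active = inhibition at least 30% at 10 µM, raw YFP signal under a set limit, fluorescence ratio 0.5 to 1.5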
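Test system: recombinant human SENP1 catalytic domain, His6-tagged / Medium: pH 8 Tris buffer with EDTA, NaCl, BME, BSA, NP40, catalase / Also added: SUMO1 FRET substrate flanked by Cypet and Ypet, 25 nM / Times: 50 min reaction at room temperature / Signal: FRET, CFP and YFP emission / Control set: no-enzyme low control and enzyme-plus-DMSO high control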
caTPT1 confirm = confirmation of Candida albicans TPT1 inhibitors; shares compounds with TPT1 inhibitor; recombinant caTPT1, fluorescence polarization, RNase T1 coupled; inhibition, % at 5 µM; hit rate 74% among 2,400; AID 2149;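 active = inhibition above the primary screen limit, the mean inhibition of all tested compounds plus 3 SD, cut at about 25% in these data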
RNase T1 inh = blocks Aspergillus oryzae RNase T1, a TPT1 counter-screen | AID 2153 | shares compounds with TPT1 inhibitor | inhibition, % at 5 µM | hit rate 83% among 2,400 | RNase T1 cleavage, fluorescence polarization, 1536-well;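 active = inhibition above the solvent-only control well mean plus 3 SD, limit set per screening run, cut at about 23% in these data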;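 also: inhibitors block cleavage so intact labeled substrate keeps polarization high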
Target sequence (P00651 whole entry, looked up): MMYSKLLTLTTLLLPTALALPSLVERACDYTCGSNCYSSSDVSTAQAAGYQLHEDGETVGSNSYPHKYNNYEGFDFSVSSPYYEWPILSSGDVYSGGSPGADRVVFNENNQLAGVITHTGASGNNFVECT
A number is an active result; i = inactive; ? = inconclusive; nt = no result given; + = active, no number. In the library only some 1.8% were active in any assay of this set; here they are far more common.

SMILES	Rpn11 block	CSN inh	UBC9 SUMO inh	HNF4A DNA FP	TPT1 inhibitor	SENP1 FRET inh	caTPT1 confirm	RNase T1 inh
CN(C)S(=O)(=O)c1cccc(COC(=O)CNC(=O)c2ccc(Br)o2)c1	i	i	nt	i	nt	i	nt	nt
Cn1nnnc1SCC(=O)N1CCN(c2ccc(Cl)cc2)CC1	i	i	i	i	i	i	nt	nt
O=C1/C(=C/C=C/c2ccco2)SC(=S)N1NS(=O)(=O)c1ccccc1	nt	i	60.0	i	85.2	i	66.6	34.1
O=C(CN1CCN(S(=O)(=O)c2ccc(Br)cc2)CC1)N/N=C/c1ccc(Br)s1	i	i	i	i	30	i	i	i
COc1cccc(-c2cnc(C(O)c3c(C)cc(C)cc3C)[nH]2)c1 (stereo not given)	i	i	nt	i	nt	i	nt	nt
CC(=O)Nc1ccc(S(=O)(=O)Nc2nc3ccccc3nc2Nc2ccc3ccccc3c2)cc1	nt	45	55	i	29	i	i	24
COc1ccc(N(CC(=O)N/N=C/c2ccc(-c3ccc([N+](=O)[O-])cc3)o2)S(=O)(=O)c2ccc(C)cc2)cc1Cl	i	i	i	i	43.3	i	41.8	50.8
CCN(CC)c1ccc(C=C2C(=O)OC3(CCCCC3)OC2=O)cc1	nt	i	i	i	101.2	i	166.0	155.6
CN(C)CCC1CCN(c2cc(C#N)c(C#N)cc2[N+](=O)[O-])CC1	i	i	i	i	118.9	i	i	i
COc1ccc(C2C(C#N)=C(N)N(c3cccnc3)C3=C2C(=O)CCC3)cc1Cn1cc([N+](=O)[O-])cn1 (stereo not given)	i	i	i	i	37	i	43	55
CN(C)c1ccc(/C=C2\C(=N)N3C(=NC2=O)Sc2cc(S(C)(=O)=O)ccc23)cc1	nt	nt	i	nt	122	nt	88	86
CCOC(=O)C1(CC2CC2)CCN(Cc2cn(C)c3ccccc23)CC1	i	i	i	i	i	i	nt	nt
N#Cc1cc(Sc2ccccn2)c([N+](=O)[O-])cc1C#N	+	i	i	i	38	i	36	45
O=C(O)CCCCCN1C(=O)/C(=C\c2cn(-c3ccccc3)nc2-c2cccs2)SC1=S	i	i	i	i	i	i	nt	nt
O=C1/C(=C/c2ccc(Br)cc2)Oc2cc(O)ccc21	i	i	?	i	63	i	77	79
CCC(Oc1ccccc1)C(=O)Nc1ccccc1C(=O)N1CCOCC1 (stereo not given)	i	i	i	i	i	i	nt	nt
CSc1ccc(CN2CCN(CCC(C)C)C(CCO)C2)cc1 (stereo not given)	i	i	i	i	i	i	nt	nt
COc1ccc(S(=O)(=O)N2CCCCC2)cc1NC(=O)c1cc(C)on1	i	i	i	i	i	i	nt	nt
COC(=O)c1ccc(N)c(N=CC2=C(O)CC(C)(C)CC2=O)c1	nt	i	i	i	30.8	i	i	i
CC(=O)Nc1ccc(S(=O)(=O)Nc2nc3ccccc3nc2Nc2cccc(O)c2)cc1	i	i	i	i	i	i	nt	nt
CC(C)(C)c1ccc(/C=C2\Oc3cc(O)ccc3C2=O)cc1	i	i	i	i	30	i	67	72
COc1cc(NC(=O)c2cccnc2)ccc1-c1cc2ccccc2oc1=O	nt	nt	i	nt	i	nt	nt	nt
CCOC(=O)C1=C(C)N=c2s/c(=C\c3cccc(OCC(=O)O)c3)c(=O)n2C1c1ccccc1 (stereo not given)	i	i	i	i	nt	i	nt	nt
O=C(Nc1cccc(Cl)c1)c1cc2c(=O)n3ccccc3nc2s1	i	i	i	i	i	i	nt	nt
N#C/C(=C\c1ccc(N2CCOCC2)o1)C(=O)NCC1CCCO1 (stereo not given)	nt	i	i	i	161.2	i	168.4	163.8
SMILES	Rpn11 block	CSN inh	UBC9 SUMO inh	HNF4A DNA FP	TPT1 inhibitor	SENP1 FRET inh	caTPT1 confirm	RNase T1 inh
CCN1C(=O)[C@@H]2[C@H](C1=O)[C@@H]1C(=O)Nc3ccccc3C(=O)N1[C@@H]2c1cccc(C)c1	i	i	nt	i	i	i	nt	nt
Cc1cccc(CN2C(=O)N/C(=C/c3ccc(C)s3)C2=O)c1	nt	i	i	35	98	i	87	95
Oc1ccc(C2C(c3ccccc3)=NN=C(c3ccc(Cl)cc3)N2O)c(O)c1 (stereo not given)	i	i	i	i	i	i	nt	nt
CC(=O)Nc1cccc(C(=O)/C=C/c2ccc(N(C)C)cc2)c1	nt	i	i	83	103	i	100	99
CC(=O)c1c(C)oc2ccc(NS(=O)(=O)c3ccc(C)cc3)cc12	i	i	i	i	i	i	nt	nt
CCN(C(=O)c1ccccc1)c1ccc([N+](=O)[O-])cc1	i	i	i	i	i	i	nt	nt
N#CC1=C(N)n2c(s/c(=C\c3cccs3)c2=O)=C(C#N)C1c1cccs1 (stereo not given)	nt	66.2	i	i	54.0	i	42.2	54.1
COc1cccc(NC(=O)Nc2cccn(Cc3ccc(C)cc3)c2=O)c1	i	i	i	i	i	i	nt	nt
CCOC(=O)C1=C(C)NC(C)=C(C(=O)OCC)C1c1ccc(O)cc1	i	i	i	i	i	i	nt	nt
COc1ccc(NC(=O)CSc2nc3nc(C)cc(C)c3c(=O)[nH]2)cc1	i	i	i	i	25.0	i	i	i
CCC(C)(C)C1CCc2c(sc(N)c2C(N)=O)C1 (stereo not given)	i	i	i	i	i	i	nt	nt
CN(C)c1ccc(/C=C2\N=C(c3ccc(Cl)c([N+](=O)[O-])c3)NC2=O)cc1	i	i	i	i	53	65	86	94
O=C(N/N=C\c1ccc(Cl)s1)c1ccc(Cn2cccn2)o1	i	i	i	i	i	i	nt	nt
CCn1c(CCNC(=O)c2ccc(Cl)c(Cl)c2)nnc1SCCOc1ccc(OC)cc1	i	i	i	i	24.9	i	i	i
CN(C)S(=O)(=O)c1ccc(NC(=O)CN2CCCc3ccccc32)cc1	nt	i	i	i	51	i	42	54
CCn1c(/C=C/c2c(C)[nH]c3ccccc23)nc2ccccc2c1=O	nt	i	i	i	37.7	i	59.4	70.8
COc1ccc(C2C(C#N)=C(N)N(c3ccccc3)C3=C2C(=O)CCC3)cc1Cn1cc([N+](=O)[O-])cn1 (stereo not given)	i	i	i	i	i	i	nt	nt
COc1ccc2c(C)cc(SCC(=O)Nc3nsc(-c4ccc(C)cc4)n3)nc2c1	i	i	i	i	i	i	nt	nt
Cc1ccc(NC(=O)OCCNC(=O)OC(C)C)cc1	i	i	i	i	i	i	nt	nt
CN=c1scc(-c2ccccc2F)n1/N=C/c1ccc[nH]1	i	i	i	i	50.4	i	27.4	36.3
COc1ccc(CCNC(=O)c2ccc3c(c2)NC(=O)C(CSCc2cc(C)ccc2C)N3)cc1OC (stereo not given)	nt	nt	i	nt	129	nt	124	122
O=C(Nc1ccccc1)c1ccc(NCCc2ccccc2)c([N+](=O)[O-])c1	nt	i	i	i	45	i	105	115
